Here are results for 3 compounds from ChEMBL document CHEMBL3259751, “A rational design strategy of the novel topoisomerase II inhibitors for the synthesis of the 4-O-(2-pyrazinecarboxylic)-4'-demethylepipodophyllotoxin with antitumor activity by diminishing the relaxation reaction of topoisomerase II-DNA decatenation” (Bioorg Med Chem, 2014).

Each structure is given as a SMILES string.

The first data set relates to HepG2. Description: Cytotoxicity against human HepG2 cells after 48 hrs by MTT assay. Format: functional, cell-based. The following applies: HepG2, 48 h. The gist of the method:
(§1)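 Cells seeded at 3500–13,000 per well. A549, HeLa and HepG2 were grown in DMEM and BGC-823 in RPMI 1640, each with 10% CS plus penicillin/streptomycin, at 37 °C and 5% CO₂. Drug exposure lasted 2 days, followed by MTT readout at A₄₉₂, with untreated controls at 0.6–0.8. IC50 was the concentration cutting absorbance by 50%, interpolated by sigmoidal nonlinear regression. Run in triplicate.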
For the compound `COc1cc([C@@H]2c3cc4c(cc3[C@@H](NC(=O)c3cnc(C)cn3)[C@H]3COC(=O)[C@H]23)OCO4)cc(OC)c1O`, the IC50 (in general, the concentration that gives 50% inhibition) was determined as 6.78 µM.

Turning to `COc1cc([C@@H]2c3cc4c(cc3[C@@H](NC(=O)Cn3cnc5c3c(=O)n(C)c(=O)n5C)[C@H]3COC(=O)[C@H]23)OCO4)cc(OC)c1O`, inhibition was half-maximal at 2.35 µM (IC50).

`COc1cc([C@@H]2c3cc4c(cc3[C@@H](OC(=O)c3cnc(C)cn3)[C@H]3COC(=O)[C@H]23)OCO4)cc(OC)c1O` gave an IC50 of 14.2 µM.

The subject of another data set is HeLa. Kind of data set: Cytotoxicity against human HeLa cells after 48 hrs by MTT assay. The format is functional, cell-based.
Conditions: not given
The method in brief:
as §1
For orientation: Formazan colour is commonly taken as a measure of viable cells.
On to `COc1cc([C@@H]2c3cc4c(cc3[C@@H](NC(=O)c3cnc(C)cn3)[C@H]3COC(=O)[C@H]23)OCO4)cc(OC)c1O`, for which 16.1 µM corresponded to half-maximal inhibition (IC50).

Take `COc1cc([C@@H]2c3cc4c(cc3[C@@H](NC(=O)Cn3cnc5c3c(=O)n(C)c(=O)n5C)[C@H]3COC(=O)[C@H]23)OCO4)cc(OC)c1O`: the IC50 stood at 3.18 µM. Compared with the last compound, the IC50 is about 5.1-fold lower.

`COc1cc([C@@H]2c3cc4c(cc3[C@@H](OC(=O)c3cnc(C)cn3)[C@H]3COC(=O)[C@H]23)OCO4)cc(OC)c1O` came in with an IC50 of 9.56 µM.

System in the next data set: not listed separately
Description: Octanol-water partition coefficient, log P of the compound. Format: physicochemical.
Conditions: not given
The gist of the method: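 Partitioning between 1-octanol and water. The compound concentration was measured in each phase, and logP was calculated as the log of the 1-octanol concentration over the water concentration. The water concentration was corrected by an index-error factor, Y = 2.555.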
As for `COc1cc([C@@H]2c3cc4c(cc3[C@@H](NC(=O)c3cnc(C)cn3)[C@H]3COC(=O)[C@H]23)OCO4)cc(OC)c1O`, the log partition coefficient (logP) – broadly, the decadic logarithm of the partition coefficient of the neutral form, usually between octanol and water – worked out at 0.59.

Consider `COc1cc([C@@H]2c3cc4c(cc3[C@@H](NC(=O)Cn3cnc5c3c(=O)n(C)c(=O)n5C)[C@H]3COC(=O)[C@H]23)OCO4)cc(OC)c1O`, for which the logP worked out at 0.56.

In turn, `COc1cc([C@@H]2c3cc4c(cc3[C@@H](OC(=O)c3cnc(C)cn3)[C@H]3COC(=O)[C@H]23)OCO4)cc(OC)c1O` had a lipophilicity (logP) of 0.38.

System in a further data set: not listed separately
Kind of data set: Cytotoxicity against human HL-7702 cells after 48 hrs by MTT assay relative to etoposide. The format is functional, L02.
Conditions: not given
The compound `COc1cc([C@@H]2c3cc4c(cc3[C@@H](NC(=O)Cn3cnc5c3c(=O)n(C)c(=O)n5C)[C@H]3COC(=O)[C@H]23)OCO4)cc(OC)c1O` gave an Activity of 106%.

The subject of the next data set is A549. Kind of data set: Cytotoxicity against human A549 cells after 48 hrs by MTT assay. Format: functional, cell-based. The following applies: A549, 48 h. The method in brief:
as §1
`COc1cc([C@@H]2c3cc4c(cc3[C@@H](NC(=O)c3cnc(C)cn3)[C@H]3COC(=O)[C@H]23)OCO4)cc(OC)c1O` had an IC50 of 18.7 µM. This lies in the double-digit micromolar range.

`COc1cc([C@@H]2c3cc4c(cc3[C@@H](NC(=O)Cn3cnc5c3c(=O)n(C)c(=O)n5C)[C@H]3COC(=O)[C@H]23)OCO4)cc(OC)c1O`: the IC50 amounted to 7.32 µM. Against the preceding compound, the IC50 is about 2.6-fold lower.

In turn, `COc1cc([C@@H]2c3cc4c(cc3[C@@H](OC(=O)c3cnc(C)cn3)[C@H]3COC(=O)[C@H]23)OCO4)cc(OC)c1O` came in with an IC50 of 10.5 µM.

System in a further data set: not listed separately
Kind of data set: Cytotoxicity against human HL-7702 cells after 48 hrs by MTT assay. The following applies: Homo sapiens, L02, 48 h. The format is cell-based, L02.
`COc1cc([C@@H]2c3cc4c(cc3[C@@H](NC(=O)c3cnc(C)cn3)[C@H]3COC(=O)[C@H]23)OCO4)cc(OC)c1O` returned an IC50 of 20.7 µM.

Take `COc1cc([C@@H]2c3cc4c(cc3[C@@H](NC(=O)Cn3cnc5c3c(=O)n(C)c(=O)n5C)[C@H]3COC(=O)[C@H]23)OCO4)cc(OC)c1O`: it took 50.8 µM to reach half-maximal inhibition (IC50).

Take `COc1cc([C@@H]2c3cc4c(cc3[C@@H](OC(=O)c3cnc(C)cn3)[C@H]3COC(=O)[C@H]23)OCO4)cc(OC)c1O`: 18.6 µM corresponded to half-maximal inhibition (IC50).

The data set is the same for the next values; noted with them: human, l02, 48 h.
On to `COc1cc([C@@H]2c3cc4c(cc3[C@@H](NC(=O)c3cnc(C)cn3)[C@H]3COC(=O)[C@H]23)OCO4)cc(OC)c1O`, for which the Activity entry is “Dose-dependent effect”.

In the case of `COc1cc([C@@H]2c3cc4c(cc3[C@@H](NC(=O)Cn3cnc5c3c(=O)n(C)c(=O)n5C)[C@H]3COC(=O)[C@H]23)OCO4)cc(OC)c1O`, the Activity result is “Dose-dependent effect”.

Take `COc1cc([C@@H]2c3cc4c(cc3[C@@H](OC(=O)c3cnc(C)cn3)[C@H]3COC(=O)[C@H]23)OCO4)cc(OC)c1O`: the Activity result was “Dose-dependent effect”.

System in the next data set: not listed separately
Description: Cytotoxicity against human BGC823 cells after 48 hrs by MTT assay. Format: functional, cell-based. The following applies: BGC-823, 48 h. The method in brief:
as §1
Compound `COc1cc([C@@H]2c3cc4c(cc3[C@@H](NC(=O)c3cnc(C)cn3)[C@H]3COC(=O)[C@H]23)OCO4)cc(OC)c1O` yielded an IC50 of 3.49 µM.

Compound `COc1cc([C@@H]2c3cc4c(cc3[C@@H](NC(=O)Cn3cnc5c3c(=O)n(C)c(=O)n5C)[C@H]3COC(=O)[C@H]23)OCO4)cc(OC)c1O` registered an IC50 of 5.88 µM.

`COc1cc([C@@H]2c3cc4c(cc3[C@@H](OC(=O)c3cnc(C)cn3)[C@H]3COC(=O)[C@H]23)OCO4)cc(OC)c1O` gave a half-maximal inhibitory concentration (IC50) of 1.5 µM. This IC50 lies about 3.9-fold lower than the previous one.
